Assay results from ChEMBL document CHEMBL4689842, “EUbOPEN Chemogenomics Library wave 1” (2021).

Test system: HEK-293T
Assay: Multiplex assay against HEK293T;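 for Population Tubulin-Different-Phenotype (%): share of the cells with healthy nuclei that show this phenotype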
Type: toxicity, cell-based
Settings: human
Summary of the method: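 Live cells were stained at seeding with Hoechst33342, BioTracker Green Microtubule Cytoskeleton Dye, MitoTracker Red and Annexin V Alexa Fluor 680, then imaged on a CQ1 microscope at 37°C and 5% CO2 after compound addition. CellPathfinder machine-learning gating split cells into Hoechst high-intensity objects or normal cells. Normal cells were split into healthy, pyknosed or fragmented nuclei, and pyknosed cells into mitotic or apoptotic. Tubulin, mitochondrial-mass and membrane-permeability phenotypes are per cents of healthy-nucleus cells.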

[1] = 12 h, 1 µM, compound concentration 1 uM, replicate 1
[2] = 12 h, 1 µM, compound concentration 1 uM, replicate 2
[3] = 12 h, 10 µM, compound concentration 10 uM, replicate 1
[4] = 12 h, 10 µM, compound concentration 10 uM, replicate 2
[5] = 24 h, 1 µM, compound concentration 1 uM, replicate 1
[6] = 24 h, 1 µM, compound concentration 1 uM, replicate 2
[7] = 24 h, 10 µM, compound concentration 10 uM, replicate 1
[8] = 24 h, 10 µM, compound concentration 10 uM, replicate 2
[9] = 48 h, 1 µM, compound concentration 1 uM, replicate 1
[10] = 48 h, 1 µM, compound concentration 1 uM, replicate 2
[11] = 48 h, 10 µM, compound concentration 10 uM, replicate 1
[12] = 48 h, 10 µM, compound concentration 10 uM, replicate 2

## Cc1nc(-c2ccc(-c3ccc(C(=O)N4CCc5cc6c(cc54)C4(CCN(C)CC4)CO6)cc3)c(C)c2)no1 [SB-224289]
[1]
  Population Apoptotic (%): 59%
  Population Fragmented Nuclei (%): 17%
  Population Hoechst High Intensity Objects (%): 14%
  Population Membrane Permeable-Phenotype (%): 2%
  Population Mitochondria Different-Phenotype (%): 94%
  Population Mitotic Cells (%): 40%
  Population Normal (%): 85%
  Population Pyknosed Nuclei (%): 48%
  Population Tubulin-Different-Phenotype (%): 82%
  Total Cell Count: 225
[2]
  Population Apoptotic (%): 24%
  Population Fragmented Nuclei (%): 4%
  Population Healthy Nuclei (%): 34%
  Population Hoechst High Intensity Objects (%): 3%
  Population Membrane Permeable-Phenotype (%): 12%
  Population Mitochondria Different-Phenotype (%): 75%
  Population Mitotic Cells (%): 75%
  Population Normal (%): 96%
  Population Pyknosed Nuclei (%): 60%
  Population Tubulin-Different-Phenotype (%): 66%
  Total Cell Count: 194
[3]
  Population Apoptotic (%): 87%
  Population Fragmented Nuclei (%): 8%
  Population Healthy Nuclei (%): 22%
  Population Hoechst High Intensity Objects (%): 15%
  Population Membrane Permeable-Phenotype (%): 0%
  Population Mitochondria Different-Phenotype (%): 98%
  Population Mitotic Cells (%): 12%
  Population Normal (%): 84%
  Population Pyknosed Nuclei (%): 68%
  Population Tubulin-Different-Phenotype (%): 98%
  Total Cell Count: 320
[4]
  Population Apoptotic (%): 88%
  Population Fragmented Nuclei (%): 3%
  Population Healthy Nuclei (%): 16%
  Population Hoechst High Intensity Objects (%): 9%
  Population Membrane Permeable-Phenotype (%): 4%
  Population Mitochondria Different-Phenotype (%): 95%
  Population Mitotic Cells (%): 11%
  Population Normal (%): 90%
  Population Pyknosed Nuclei (%): 80%
  Population Tubulin-Different-Phenotype (%): 85%
  Total Cell Count: 141
[5]
  Population Apoptotic (%): 67%
  Population Fragmented Nuclei (%): 17%
  Population Healthy Nuclei (%): 35%
  Population Hoechst High Intensity Objects (%): 10%
  Population Membrane Permeable-Phenotype (%): 1%
  Population Mitochondria Different-Phenotype (%): 89%
  Population Mitotic Cells (%): 32%
  Population Normal (%): 89%
  Population Pyknosed Nuclei (%): 46%
  Population Tubulin-Different-Phenotype (%): 63%
  Total Cell Count: 231
[6]
  Population Apoptotic (%): 33%
  Population Fragmented Nuclei (%): 4%
  Population Healthy Nuclei (%): 46%
  Population Hoechst High Intensity Objects (%): 3%
  Population Membrane Permeable-Phenotype (%): 5%
  Population Mitochondria Different-Phenotype (%): 73%
  Population Mitotic Cells (%): 66%
  Population Normal (%): 96%
  Population Pyknosed Nuclei (%): 48%
  Population Tubulin-Different-Phenotype (%): 73%
  Total Cell Count: 232
[7]
  Population Apoptotic (%): 92%
  Population Fragmented Nuclei (%): 8%
  Population Healthy Nuclei (%): 13%
  Population Hoechst High Intensity Objects (%): 18%
  Population Membrane Permeable-Phenotype (%): 2%
  Population Mitochondria Different-Phenotype (%): 100%
  Population Mitotic Cells (%): 7%
  Population Normal (%): 81%
  Population Pyknosed Nuclei (%): 77%
  Population Tubulin-Different-Phenotype (%): 100%
  Total Cell Count: 316
[8]
  Population Apoptotic (%): 97%
  Population Fragmented Nuclei (%): 5%
  Population Healthy Nuclei (%): 24%
  Population Hoechst High Intensity Objects (%): 12%
  Population Membrane Permeable-Phenotype (%): 0%
  Population Mitotic Cells (%): 2%
  Population Normal (%): 88%
  Population Pyknosed Nuclei (%): 70%
  Population Tubulin-Different-Phenotype (%): 93%
  Total Cell Count: 150
[9]
  Population Apoptotic (%): 76%
  Population Fragmented Nuclei (%): 21%
  Population Healthy Nuclei (%): 48%
  Population Hoechst High Intensity Objects (%): 12%
  Population Membrane Permeable-Phenotype (%): 0%
  Population Mitochondria Different-Phenotype (%): 67%
  Population Mitotic Cells (%): 23%
  Population Normal (%): 87%
  Population Pyknosed Nuclei (%): 30%
  Population Tubulin-Different-Phenotype (%): 53%
  Total Cell Count: 261
[10]
  Population Apoptotic (%): 25%
  Population Fragmented Nuclei (%): 4%
  Population Healthy Nuclei (%): 72%
  Population Hoechst High Intensity Objects (%): 4%
  Population Membrane Permeable-Phenotype (%): 2%
  Population Mitochondria Different-Phenotype (%): 45%
  Population Mitotic Cells (%): 75%
  Population Normal (%): 95%
  Population Pyknosed Nuclei (%): 22%
  Population Tubulin-Different-Phenotype (%): 56%
  Total Cell Count: 371
[11]
  Population Apoptotic (%): 92%
  Population Fragmented Nuclei (%): 13%
  Population Healthy Nuclei (%): 10%
  Population Hoechst High Intensity Objects (%): 26%
  Population Membrane Permeable-Phenotype (%): 7%
  Population Mitochondria Different-Phenotype (%): 100%
  Population Mitotic Cells (%): 7%
  Population Normal (%): 73%
  Population Pyknosed Nuclei (%): 75%
  Population Tubulin-Different-Phenotype (%): 82%
  Total Cell Count: 363
[12]
  Population Apoptotic (%): 100%
  Population Fragmented Nuclei (%): 5%
  Population Healthy Nuclei (%): 28%
  Population Hoechst High Intensity Objects (%): 17%
  Population Membrane Permeable-Phenotype (%): 6%
  Population Mitochondria Different-Phenotype (%): 96%
  Population Mitotic Cells (%): 0%
  Population Normal (%): 82%
  Population Pyknosed Nuclei (%): 66%
  Population Tubulin-Different-Phenotype (%): 57%
  Total Cell Count: 139
